What all share (assay type): biochemical
Experiment [1] has as its target T1, sickle hemoglobin (HbS) (Homo sapiens, UniProt P68871+P69905, P68871:E7V). As to the kind of experiment: NMR binding. Put shortly:
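HbS labelled at cysteine thiols with rhodamine red (donor) or Cy5 (acceptor) after TCEP reduction; free dye dialysed away. Donor and acceptor HbS mixed 1:5 at 25 μM. Incubated 2 h at room temperature with test compound at seven concentrations (0.1–1000 μM) or DMSO. Vacuum argon degassed 10 min to deoxygenate. Donor fluorescence lifetime read; FRET efficiency E = 1 − τDA/τD.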

The target of experiment [2] is T1, sickle hemoglobin (HbS). As to the kind of experiment: DLS oligomer size and FLT-FRET with purified deoxy-HbS.
Experiment [3] has as its target T1, sickle hemoglobin (HbS). The experiment is described as follows: FLT-FRET dose response and DLS.

With `CN1C(=O)CCS(=O)(=O)C1c1ccc(Cl)cc1` (stereo not drawn) [chlormezanone], on sickle hemoglobin (HbS) [1], the IC50 (in general, the midpoint of a concentration-inhibition curve) is above 100 µM.

With `CC(C)n1nccc1-c1ncccc1COc1cccc(O)c1C=O` [voxelotor], at sickle hemoglobin (HbS) [2], the “DLS oligomer size and FLT-FRET with purified deoxy-HbS” value is given as “voxelotor (a compound that increases hemoglobin oxygen binding affinity), which dramatically reduced the mean oligomer size (Figure 1A)”.

As to `COc1ccc(-c2ccc(=N)n(CCCC(=O)O)n2)cc1` [gabazine], at sickle hemoglobin (HbS) [3], the “FLT-FRET dose response and DLS (100 μM) with purified deoxy-HbS” value is “all three compounds significantly decreased the oligomer size relative to control (and to the same extent as voxelotor)”.

The values above are taken from publication PMC9472799 (Biomacromolecules, 2022).
